Key:
[1] = target: T1, Prostaglandin G/H synthase 1 (Mus musculus, UniProt P22437); experiment: Inhibition of COX-1 in mouse J774 cells assessed as inhibition of PEG2 production using arachidonic acid as substrate pretreated for 15 mins followed by substrate addition measured after 30 mins by radioimmuno assay; type: cell-based
T1 sequence (P22437 whole entry): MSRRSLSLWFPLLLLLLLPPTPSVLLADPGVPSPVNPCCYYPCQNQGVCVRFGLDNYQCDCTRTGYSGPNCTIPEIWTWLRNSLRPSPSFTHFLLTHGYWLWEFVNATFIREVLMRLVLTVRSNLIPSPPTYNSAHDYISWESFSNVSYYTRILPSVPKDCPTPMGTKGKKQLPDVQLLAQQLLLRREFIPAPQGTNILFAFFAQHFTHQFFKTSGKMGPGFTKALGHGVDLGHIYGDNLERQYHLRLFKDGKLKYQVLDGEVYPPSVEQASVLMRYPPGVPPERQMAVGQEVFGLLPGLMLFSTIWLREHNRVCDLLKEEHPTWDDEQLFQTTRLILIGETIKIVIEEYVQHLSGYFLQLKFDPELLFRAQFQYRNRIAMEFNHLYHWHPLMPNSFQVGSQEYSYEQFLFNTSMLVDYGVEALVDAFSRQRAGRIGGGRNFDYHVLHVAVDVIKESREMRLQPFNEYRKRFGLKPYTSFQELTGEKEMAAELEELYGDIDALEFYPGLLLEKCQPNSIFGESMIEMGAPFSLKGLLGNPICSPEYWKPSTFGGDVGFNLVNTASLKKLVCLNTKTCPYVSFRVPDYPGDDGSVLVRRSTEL
How it was run: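 Murine J774 macrophages were adhered 2 h at 37 °C in 5% CO2 and given fresh medium. They were pretreated 15 min with compound (10 µM; 0.1–1 µM when inhibition exceeded 50%), then incubated 30 min at 37 °C with 15 µM arachidonic acid. Supernatant PGE2 was measured by RIA. Values are means of 3 experiments of % inhibition versus control, with IC50 from a sigmoidal variable-slope fit.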

[2] = target: T2, Prostaglandin G/H synthase 2 (Mus musculus, UniProt Q05769); experiment: Inhibition of COX-2 in LPS-induced mouse J774 cells assessed as inhibition of PEG2 production after 24 hrs by radioimmuno assay; type: cell-based
T2 sequence (Q05769 whole entry): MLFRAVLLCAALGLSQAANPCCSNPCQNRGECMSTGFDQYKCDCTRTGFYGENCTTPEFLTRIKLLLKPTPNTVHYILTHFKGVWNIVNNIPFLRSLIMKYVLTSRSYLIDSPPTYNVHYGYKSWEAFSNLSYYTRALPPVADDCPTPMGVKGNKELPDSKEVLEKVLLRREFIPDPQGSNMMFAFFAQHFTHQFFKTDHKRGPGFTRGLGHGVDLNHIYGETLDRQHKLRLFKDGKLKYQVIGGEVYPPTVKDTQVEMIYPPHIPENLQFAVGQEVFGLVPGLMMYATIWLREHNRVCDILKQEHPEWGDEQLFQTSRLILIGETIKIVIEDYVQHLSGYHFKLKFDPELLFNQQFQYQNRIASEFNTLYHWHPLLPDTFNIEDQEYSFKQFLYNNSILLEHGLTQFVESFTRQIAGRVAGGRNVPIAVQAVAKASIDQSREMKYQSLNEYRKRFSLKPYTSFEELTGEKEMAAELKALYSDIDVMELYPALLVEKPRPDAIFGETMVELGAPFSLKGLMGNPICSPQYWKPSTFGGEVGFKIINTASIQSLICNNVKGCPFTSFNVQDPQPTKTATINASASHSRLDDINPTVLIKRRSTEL

Mus musculus [3] = species on record: Mus musculus; experiment: Selectivity index, ratio of IC50 for inhibition of COX-1 in mouse J774 cells to IC50 for inhibition of COX-2 in LPS-induced mouse J774 cells; type: cell-based
Rattus norvegicus [4] = experiment: (§1) Anti-inflammatory activity in rat assessed as effect on carrageenan-induced hyperalgesia by measuring paw pressure tolerance at 20 mg/kg, po administered as single dose preincubated with carrageenan for 4 hrs and followed by compound treatment and measured after 30 mins by paw-pressure test (reference value: 33.9 +/- 3.7 g); type: functional
Rattus norvegicus [5] = experiment: as §1, with “60” for “30”, “37.2” for “33.9”, “3.5” for “3.7”; type: functional
Rattus norvegicus [6] = experiment: as §1, with “90” for “30”, “36.7” for “33.9”, “4” for “3.7”; type: functional
Rattus norvegicus [7] = experiment: (§2) Antiinflammatory activity in rat assessed as effect on carrageenan-induced paw edema by measuring paw volume at 20 mg/kg, po administered as single dose preincubated with carrageenan for 4 hrs and followed by compound treatment and measured after 30 mins by plethysmometer (reference value: 2.78 +/- 0.09 ml); type: functional
Rattus norvegicus [8] = experiment: as §2, with “inhibition of” for “effect on”, “1 hr” for “30 mins”, “relative to untreated control” for “(reference value: 2.78 +/- 0.09 ml)”; type: functional
Mus musculus [9] = experiment: Antinociceptive activity in Swiss albino mouse model of acetic-acid-induced writhing assessed as inhibition of writhing numbers at 10 mg/kg, po measured starting 5 mins post acetic acid challenge for 10 mins (reference value: 30.5 +/- 3.7)
Mus musculus [10] = experiment: Antinociceptive activity in Swiss albino mouse model of acetic-acid-induced writhing assessed as inhibition of writhing numbers at 20 mg/kg, po measured starting 5 mins post acetic acid challenge for 10 mins (reference value: 30.5 +/- 3.7)
Mus musculus [11] = experiment: Antinociceptive activity in Swiss albino mouse model of acetic-acid-induced writhing assessed as inhibition of writhing numbers at 40 mg/kg, po measured starting 5 mins post acetic acid challenge for 10 mins (reference value: 30.5 +/- 3.7)

Row | IC50 [1] [µM] | IC50 [2] [nM] | SMILES | Ratio IC50 (Mus musculus [3]) | Activity (Rattus norvegicus [4]) [g] | Activity (Rattus norvegicus [5]) [g] | Activity (Rattus norvegicus [6]) [g] | Activity (Rattus norvegicus [7]) [mL] | inhibition in vivo at 20 mg/kg (Rattus norvegicus [8]) [%] | Activity (Mus musculus [9]) | Activity (Mus musculus [10]) | Activity (Mus musculus [11])
1 | > 10 | 14 | CCCSCCc1cc(-c2ccc(S(C)(=O)=O)cc2)n(-c2ccccc2)c1C | > 714 | 46 | 40.3 | 40.2 | 1.69 | 100 | 32.6 | 25.9 | 26.4
2 | > 10 | 60 | CCC[S+]([O-])CCc1cc(-c2ccc(S(C)(=O)=O)cc2)n(-c2ccccc2)c1C (centres undefined) | > 167 |  |  |  |  |  |  |  | 
3 | > 10 | 11 | CCCSCCc1cc(-c2ccc(S(C)(=O)=O)cc2)n(-c2ccc(F)cc2)c1C | > 909 | 57.3 | 50.4 | 41.9 | 1.75 | 100 | 28.7 | 17.4 | 15.9
4 | > 10 | 44 | CCCS(=O)(=O)CCc1cc(-c2ccc(S(C)(=O)=O)cc2)n(-c2ccc(F)cc2)c1C | > 227 |  |  |  |  |  |  |  | 
5 | > 10 | 40 | CCC[S+]([O-])CCc1cc(-c2ccc(S(C)(=O)=O)cc2)n(-c2ccc(F)cc2)c1C (centres undefined) | > 250 | 53.5 | 42.5 | 38.2 | 1.55 | 100 | 28.8 | 23.4 | 20.3
6 | > 10 | 34 | CCCS(=O)(=O)CCc1cc(-c2ccc(S(C)(=O)=O)cc2)n(-c2ccccc2)c1C | > 294 |  |  |  |  |  |  |  | 
7 | > 10 |  | Cc1c(CCOCCO)cc(-c2ccc(S(C)(=O)=O)cc2)n1-c1ccc(F)cc1 |  |  |  |  |  |  |  |  | 
8 | > 10 | 285 | CCCSCCc1cc(-c2ccc(S(C)(=O)=O)cc2)n(-c2cccc(F)c2)c1C | > 24 | 41.5 | 38.8 | 37.2 | 1.74 | 100 | 30.3 | 23.4 | 23.7
